Consider 15 molecules from ChEMBL document CHEMBL3351385, “Synthesis and preliminary mechanistic evaluation of 5-(p-tolyl)-1-(quinolin-2-yl)pyrazole-3-carboxylic acid amides with potent antiproliferative activity on human cancer cell lines” (Eur J Med Chem, 2014).

Test [1] in a line: Cytotoxicity against human HuH7 cells after 72 hrs by SRB assay. Type of test: functional, cell-based. As to conditions: Huh-7, 72 h. In outline: (§1)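 Cells kept in DMEM with 10% FCS and penicillin/streptomycin at 37°C, 5% CO2. 2000–3000 cells/well were seeded, and medium was refreshed the next day. DMSO solutions were added over 2.5–40 µM with matched DMSO-only controls for 72 h. Cells were then TCA-fixed, stained with 0.4% SRB in 1% acetic acid, solubilized in 10 mM Tris pH 8 and read at 515 nm. Data were normalized to DMSO wells and expressed as mean ±SD.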

The subject of the next test is MCF7. Kind of test: Cytotoxicity against human MCF7 cells after 72 hrs by SRB assay. Type of test: functional, cell-based. As to conditions: MCF7, 72 h. The procedure, abridged: as §1
Background: The SRB assay estimates cell density from bound dye.

Test [2] is described as follows: Cytotoxicity against human HCT116 cells after 72 hrs by SRB assay. As to conditions: HCT-116, 72 h. It is filed as functional, cell-based. The procedure, abridged:
as §1

Test [3] deals with Huh-7. Kind of test: Induction of cell death in human HuH7 cells assessed as induction of intracytoplasmic vacuoles at cytotoxic IC50 level after 72 hrs by inverted light microscopy. It is filed as functional, cell-based. In outline: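 They were viewed under an inverted light microscope at 20× for death morphology, including intracytoplasmic vacuoles.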
The test system of test [4] is Huh-7. Kind of test: Induction of cell death in human HuH7 cells assessed as nuclear condensation at cytotoxic IC50 level after 72 hrs by Hoechst 33258 staining based […]. Type of test: functional. The procedure, abridged: (§2)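 Cells were washed in cold PBS, fixed 10 min in cold methanol and stained with Hoechst 33258 at 3 µg/mL for 5 min in the dark. Nuclear condensation and fragmentation were examined by fluorescence microscopy at 40×.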

Test [5] concerns Huh-7. Kind of test: Induction of cell death in human HuH7 cells assessed as DNA fragmentation at cytotoxic IC50 level after 72 hrs by Hoechst 33258 staining based […]. It is filed as functional. In outline: as §2
For test [6], the system named is Huh-7. Kind of test: Induction of autophagy in human HuH7 cells assessed as increase in LC3-2 formation at cytotoxic IC50 level after 72 hrs by Western blotting method. Type of test: functional, cell-based.
Test [7] can be described thus: Induction of cell cycle arrest in human Mahlavu cells assessed as accumulation at G0/G1 phase at cytotoxic IC50 level after 48 hrs by propidium iodide staining based FACS method. It is filed as functional. Background: A flow cytometer gives signals particle by particle.
The nature of test [8]: Induction of cell cycle arrest in human Mahlavu cells assessed as accumulation at S phase at cytotoxic IC50 level after 48 hrs by propidium iodide staining based FACS method. Type of test: functional.
The nature of test [9]: Induction of cell cycle arrest in human Mahlavu cells assessed as accumulation at G2/M phase at cytotoxic IC50 level after 48 hrs by propidium iodide staining based FACS method. It is filed as functional.
Test [10] is described as follows: Induction of cell cycle arrest in human HuH7 cells assessed as accumulation at G0/G1 phase at cytotoxic IC50 level after 48 hrs by propidium iodide staining based FACS method. Type of test: functional, Huh-7. The procedure, abridged: (§3)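 Huh7 cells were seeded at 150,000–300,000 per 100-mm dish and left 24 h. […] Cells were stained with a propidium iodide-containing cell cycle reagent, and subG1, G0/G1, S and G2/M fractions were scored by flow cytometry.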

Test [11] is described as follows: Induction of cell cycle arrest in human HuH7 cells assessed as accumulation at S phase at cytotoxic IC50 level after 48 hrs by propidium iodide staining based FACS method. It is filed as functional, Huh-7. In outline:
as §3

Test [12] in a line: Induction of cell cycle arrest in human HuH7 cells assessed as accumulation at G2/M phase at cytotoxic IC50 level after 48 hrs by propidium iodide staining based FACS method. Type of test: functional, Huh-7. The procedure, abridged: as §3

As a reminder, the IC50 is the concentration that gives 50% inhibition. Read a low IC50 as higher potency.

Calls of active or inactive are those of the source. The rule behind the calls is not given here.

Take `Cc1ccc(-c2cc(C(=O)Nc3ccncc3Br)nn2-c2ccc3ccccc3n2)cc1`: the results for the IC50 (in [1]; in the test on MCF7; in test [2]) were 13.1 µM, 11 µM and 15.5 µM, respectively.

In the case of `CC[C@@]1(O)C(=O)OCc2c1cc1n(c2=O)Cc2cc3ccccc3nc2-1` [CAMPTOTHECIN], the IC50 in [1] is 0.004 µM; with MCF7, 0.0006 µM; in test [2], 0.00015 µM.

In the case of `COc1ncccc1NC(=O)c1cc(-c2ccc(C)cc2)n(-c2ccc3ccccc3n2)n1`, the results for the concentration for half-maximal inhibition (IC50) (in test [1]; with MCF7; in [2]) were 7.9 µM, 30.2 µM and 15.7 µM, respectively.

With `Cc1ccc(-c2cc(C(=O)N3CCN(c4ncccc4C(F)(F)F)CC3)nn2-c2ccc3ccccc3n2)cc1`, the IC50 in [1] was 12.7 µM; in the test with MCF7 it was 5.8 µM; in [2] it was 9.7 µM.

Regarding `Cc1ccc(-c2cc(C(=O)N3CCN(c4c(Cl)cncc4Cl)CC3)nn2-c2ccc3ccccc3n2)cc1`, the IC50 in test [1] amounted to 4.6 µM; with MCF7, 9.7 µM; in [2] it was 4.8 µM.

As to `Cc1ccc(-c2cc(C(=O)N3CCN(c4ncccc4C#N)CC3)nn2-c2ccc3ccccc3n2)cc1`, the results for the IC50 (in test [1]; in the test on MCF7; in test [2]) were 21.5 µM, 79.5 µM and 39.4 µM, respectively.

With `Cc1ccc(-c2cc(C(=O)Nc3ccncc3)nn2-c2ccc3ccccc3n2)cc1`, the results for the IC50 (in [1]; in the test with MCF7; in test [2]) were 8 µM, 15.4 µM and 8.1 µM, respectively.

`Cc1ccc(-c2cc(C(=O)N3CCN(c4ncc(C(F)(F)F)cc4Cl)CC3)nn2-c2ccc3ccccc3n2)cc1`: the figures for the 50% inhibitory concentration (IC50) (in test [1]; with MCF7; in test [2]) were 8 µM, 48 µM and 13.3 µM, respectively.

With `Cc1ccc(-c2cc(C(=O)N3CCN(c4cccc(C(F)(F)F)n4)CC3)nn2-c2ccc3ccccc3n2)cc1`, the values for the IC50 (in [1]; in the test on MCF7; in test [2]) were 10.2 µM, 11.4 µM and 9.4 µM, respectively.

As to `Cc1ccc(-c2cc(C(=O)N3CCN(c4ccc(C(F)(F)F)cn4)CC3)nn2-c2ccc3ccccc3n2)cc1`, the values for the IC50 (in test [1]; in the test on MCF7; in test [2]) were 20.9 µM, 44.7 µM and 17 µM, respectively.

On to `Cc1ccc(-c2cc(C(=O)N3CCN(c4ccccn4)CC3)nn2-c2ccc3ccccc3n2)cc1`, for which the values for the IC50 (in test [1]; in the test on MCF7; in test [2]) were 4.8 µM, 12 µM and 5.1 µM, respectively.

In the case of `Cc1ccc(-c2cc(C(=O)N3CCN(c4ccncc4)CC3)nn2-c2ccc3ccccc3n2)cc1`, the half-inhibitory concentration (IC50) was found to be 7.8 µM in test [1], 4.7 µM in the test on MCF7 and 7.1 µM in test [2]. The result in the test on Huh-7 [3], in the test on Huh-7 [4], with Huh-7 [5] and with Huh-7 [6] was Active. For the same molecule, the Activity in test [7] was found to be 52.9%; in [8], 17%; in test [9], 24.4%; in test [10], 57.2%; in [11] it was 7.2%; in [12], 33%.

Consider `Cc1ccc(-c2cc(C(=O)Nc3ccc(Cl)nc3Cl)nn2-c2ccc3ccccc3n2)cc1`, for which the IC50 was determined as 14 µM in [1], 12.7 µM in the test with MCF7 and 7.9 µM in [2].

Take `Cc1ccc(-c2cc(C(=O)Nc3ncc(Br)cc3Br)nn2-c2ccc3ccccc3n2)cc1`: the half-inhibitory concentration (IC50) in test [1] came out at 11.5 µM; in the test on MCF7 it was 16.9 µM; in [2] it was 9.6 µM.

With `Cc1ccc(-c2cc(C(=O)NCc3cccnc3)nn2-c2ccc3ccccc3n2)cc1`, the IC50 was 14.1 µM in test [1], 19 µM in the test on MCF7 and 11.2 µM in [2]. Further, the result in the test on Huh-7 [3], in the test with Huh-7 [4], with Huh-7 [5] and in the test with Huh-7 [6] was Active. Also, the Activity in [7] is 56.1%; in test [8] it was 14%; in [9] it was 28.5%; in test [10], 56.1%; in test [11], 10.5%; in [12], 32.3%.
